# Screening results as filed in PubChem.
# This is a sample that favours compounds with a hit; in the whole collection about 2.5% have one here.
# SR-BI DiI-HDL act = SR-BI HDL lipid transfer activation. CHO ldlA[mSR-BI] cells, DiI-HDL uptake fluorescence, 3 h; 100 = double the neutral-control signal. activation, % at 12.5 µM. 320,000 tested, 0.096% active. AID 504775;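 active means mean replicate activation of at least 60% and every replicate at or above 60%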;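 further: 0% = median plate neutral-control signal and 100% = twice that signal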
#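 Assay system: LDL receptor-deficient CHO ldlA cells overexpressing murine SR-BI / Medium: BSA-supplemented, HEPES-buffered Ham's F12, pH 7.4 / Probe or stimulus: DiI-labelled HDL at 10 µg/mL final / Timing: compound with DiI-HDL co-incubation, 3 h at 37 °C / Technique: bottom-read cell fluorescence after medium removal, ex 550/em 595 nm / Measure: HDL uptake via cellular fluorescence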
# DYRK1A inh = inhibitors of rat Dyrk1A kinase. 310,000 tested, 0.43% active. ADP-Glo luminescence, NFATc1 peptide. inhibition, % at 12.5 µM. AID 504441. Q63470;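 further: plate controls were vehicle with enzyme for no effect and no enzyme for full effect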
# CDK5 p35 inh = inhibitors of human CDK5/p35 kinase; 330,000 tested, 0.01% active; Q00535+Q15078; inhibition, % at 10 µM; Recombinant CDK5/p35, ADP-Glo luminescence, 60 min; AID 488839;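 active means highest replicate inhibition of at least 50% and at least 75% of replicates reaching 50%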;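 further: plate controls were DMSO neutral control for no effect and GW8510 at 10 µM for full effect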
# SR-BI DiI inh = inhibitors of mouse SR-BI mediated HDL lipid uptake | Q61009 | ldlA[mSR-BI] CHO cells, DiI-HDL uptake fluorescence, 3 h | inhibition, % at 12.5 µM | 320,000 tested, 0.96% active;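 active means mean replicate inhibition of at least 70% and a set share of replicates each scoring 70 or more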;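 further: 0% = median of neutral control wells and 100% = median of positive control wells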
# dFosB activator = mouse delta FosB homodimer activation | purified delta FosB, TAMRA-CDK5 oligo fluorescence polarization; percent of positive-control signal above neutral wells | activation, % at 25 µM | P13346 | 340,000 tested, 0.99% active;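 active means mean activation above about 17%, with every replicate also reaching it, limit read from the data, passing the limit was not always enough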
# NSD2 inh = blocks human histone methyltransferase NSD2; O96028; NSD2 peptide methylation, AlphaScreen, 120 min; inhibition, % at 12.5 µM; 310,000 tested, 0.54% active; AID 743445
# Active calls of the source: *; . = not tested or not shown. Unless noted, no stated cut-off is given here; in the data, active means inhibition above about 50%; inactive means the rest.
SMILES,SR-BI DiI-HDL act,DYRK1A inh,CDK5 p35 inh,SR-BI DiI inh,dFosB activator,NSD2 inh
CSc1nc(N)nc(SCC(=O)c2ccccc2)c1C#N,-9.9,-5.3,-1.4,9.9,-1.4,-1.3
CN(C)CCNC(=O)c1cccc2[nH]c(-c3ccncc3)nc12,28.6,7.5,0.5,-28.6,38.2*,.
COc1ccc(Cl)cc1NC(=O)CCc1nnc2ccc(N3CCN(C)CC3)nn12,3.6,2.8,0.3,-3.6,-8.7,1.0
Clc1ccc(OCCOc2ccc(Br)nc2Br)c(Cl)c1,.,.,.,.,.,-2.5
C/C(=N\NC(N)=S)C1C2C3CC4C5CC(C42)C1C53 (centres undefined),-83.1,-5.5,1.9,83.1*,-1.3,-0.2
CC(C)OCCCN1C(=O)c2[nH]nc(-c3ccccc3O)c2C1c1cccc(Cl)c1 (centres undefined),-72.2,3.9,-1.1,72.2*,-11.6,13.1
CCCCn1c(CCC(=O)O)nc2cc(S(=O)(=O)N3CCCC3)ccc21,5.3,.,-1.2,-5.3,0.2,-1.5
CCN(C(=O)[C@H]1CC(=O)O[C@@H]1c1ccccc1)c1ccccc1,.,.,.,.,.,0.0
COc1cccc(/C=C2\SC(=S)N(CCC(=O)NNC(=O)c3ccccc3OC)C2=O)c1,.,-5.5,0.5,.,3.8,-0.4
Cc1ccc(OCCn2cc(/C=C(\C#N)C(=O)NCC3CCCO3)c3ccccc32)cc1 (centres undefined),-53.9,2.7,0.4,53.9,2.2,-0.7
CCCCCCCCOC(=O)c1cc([N+](=O)[O-])c(Sc2ncnc3nc[nH]c23)c([N+](=O)[O-])c1,-76.6,-0.7,0.6,76.6*,-17.0,3.9
O=C(c1cc(-c2ccncc2)nc2c(Cl)cccc12)N1CCN(c2ccccc2F)CC1,-72.8,3.4,3.3,72.8*,-7.9,1.5
C/C(CCc1ccc2c(c1)OCO2)=N\N=C1\NC(=O)CC(C(=O)Nc2ccccc2F)S1 (centres undefined),-72.8,5.1,0.0,72.8*,-3.8,2.0
COc1ccc(Cl)cc1NC(=O)CN(C)Cc1cccs1,-71.6,-3.8,0.9,71.6*,-16.0,-4.0
CCOC(=O)N1CCC(NC(=S)Nc2ccc3nc(N4CCN(C)CC4)cc(C)c3c2)CC1,111.6*,-2.2,0.5,-111.6,-6.3,.
C/C(CCc1ccc2c(c1)OCO2)=N\NC(=S)NC(C)C,-76.8,.,1.0,76.8*,-5.1,8.0
COc1ccc(/C=N/n2cncn2)cc1Cn1cc([N+](=O)[O-])cn1,.,.,.,.,.,-1.5
CCCCN1/C(=C/c2ccc3ccccc3[n+]2CC)Sc2ccccc21,-31.6,3.9,0.7,31.6,27.5*,26.1
NC(=S)N/N=C/c1ccc(-c2ccc(Cl)c(Cl)c2)o1,-85.5,10.2,-1.1,85.5*,-5.1,0.6
CN(C)S(=O)(=O)c1cccc(C(=O)N/N=C\c2ccccc2[N+](=O)[O-])c1,.,.,.,.,.,0.9
CCN1CCN(c2ccc(S(=O)(=O)N3CCCCC3)cc2NC(=O)c2cccc(C(F)(F)F)c2)CC1,56.0,4.7,-1.0,-56.0,20.9*,4.0
Cc1cc(=O)oc2c3c(cc(OCC(=O)NCc4ccccc4)c12)OC(C)(C)CC3,-79.7,5.6,0.0,79.7*,-3.9,.
CCCCCC(=O)Nc1nc(C)c(-c2csc(Nc3cc(OC)ccc3OC)n2)s1,-99.4,16.3,0.7,99.4*,-0.9,.
COc1ccc(Nc2nc(-c3cccc([N+](=O)[O-])c3)nc3ccccc23)c(OC)c1,-91.5,-2.4,0.2,91.5*,-1.0,-0.5
CCCCC(=O)N(C)c1c(C)nc2ccc(C(=O)N3CCCCC3)cn12,.,.,.,.,.,3.5
SMILES,SR-BI DiI-HDL act,DYRK1A inh,CDK5 p35 inh,SR-BI DiI inh,dFosB activator,NSD2 inh
CCN(CC)S(=O)(=O)c1cc(NC(=O)NCCCl)ccc1C,.,2.0,1.9,.,-13.2,44.6
CCCc1cc(=O)[nH]c2nnc(SCC(=O)Nc3cccc(NC(C)=O)c3)n12,28.5,12.4,0.8,-28.6,-2.0,-2.5
C=CCOc1ccc2cccc(/C=N/NC(=O)c3cc4cc([N+](=O)[O-])ccc4s3)c2c1,-77.1,-1.8,-1.8,77.1*,-10.9,-2.3
Cc1ccc(C(=O)NNC(=O)C2CCN(S(=O)(=O)c3ccc(C)cc3)CC2)cc1,-20.9,-2.6,0.1,20.9,7.9,-2.0
Cc1ccccc1NC(=O)CCc1c(C)nn(-c2ccc(N3CCCCC3)nn2)c1C,-81.8,3.7,0.4,81.8*,-10.4,3.0
COc1ccc(CN2CCN(Cc3nc4ccccc4s3)CC2CCO)c(C)c1C (centres undefined),-1.2,-1.6,-1.1,1.2,-22.3,-0.3
COc1ccc(-c2csc(NC(=O)c3ccccc3NS(=O)(=O)c3ccc(C)cc3)n2)cc1,-92.8,-3.9,-1.4,92.8*,-8.8,4.9
COc1cccc(-c2cc(C(F)(F)F)n3nc(C(=O)N4CCCCC4c4cccnc4)cc3n2)c1 (centres undefined),-77.4,-2.4,-4.9,77.4*,-30.8,-8.2
CN(C)CCCn1c2c3ccccc3ccc2c2oc(=O)c3ccccc3c21,8.2,1.2,3.1,-8.2,73.4*,-1.0
Cc1ccc(C)c(NC(=O)C(OC(=O)c2cc[n+]([O-])cc2)c2ccccc2)c1 (centres undefined),-10.5,-6.5,1.1,10.5,-3.1,3.0
CC(C)(C)C(=O)CSc1nc2ncc(Br)cc2[nH]1,-13.0,6.9,-0.5,12.9,-2.7,-0.2
O=C(CN(C(=O)c1csnn1)c1ccc(F)c(Cl)c1)NC1CCCC1,10.4,-3.5,0.7,-10.4,-11.1,0.1
CNCCNC[C@H](Cc1cccc2ccccc12)NCCc1ccccc1,30.9,1.7,-0.4,-30.9,2.9,.
COc1cccc(C(=O)NC(=S)Nc2ccc3[nH]c(=O)[nH]c3c2)c1,.,3.5,-0.9,.,3.0,1.0
CCOc1ccc(C(=O)Nc2cccc([N+](=O)[O-])c2)cc1Br,-72.3,9.5,0.1,72.3*,10.4,2.1
CCCCn1nc(C(=O)NCC(=O)Nc2c(C)cccc2C)c2ccccc2c1=O,-43.9,10.3,-0.6,43.9,-12.5,1.3
CCOC(=O)c1c(S(=O)(=O)NCC(=O)Nc2ccc(F)cc2F)c(C)n(C)c1C,4.4,-2.6,1.6,-4.4,1.0,7.0
CN(C)c1ncc(C2=C(Cl)C(=O)C(N3CCCC3)=C(Cl)C2=O)s1,16.0,-6.0,4.4,-16.0,-11.2,56.9*
COc1cccc(C(=O)NNC(=O)c2ccc3ccccc3c2O)c1,-107.5,4.8,-0.5,107.5*,-2.7,6.6
O=C(c1ccco1)N1N=C(c2cccs2)CC1c1ccccc1O (centres undefined),1.2,.,2.0,-1.2,26.7*,-0.8
